Measurements from the EternaBench riboswitch data.

What was measured:
[1] = system: MS2 coat protein; experiment: apparent Kd, MS2 coat protein; higher = weaker binding; RNA-MaP array; theophylline 2 mM where present
Method in brief: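 In 100 mM Tris-HCl pH 7.5, 80 mM KCl, 4 mM MgCl2, BSA, DTT, yeast tRNA and Tween-20, SNAP-549-labelled MS2 coat protein was titrated from 0.7 or 1.5 nM, doubling to 3 µM, over designs transcribed by stalled E. coli RNA polymerase on Illumina sequencing-chip clusters. This was done first without ligand, then with ligand held constant. After green signal was normalised to red-channel RNA signal and control-cluster median Fmax, the apparent Kd was taken as the median of filtered per-cluster binding-curve fits.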

[2] = system: MS2 coat protein; experiment: apparent Kd, MS2 coat protein; higher = weaker binding; RNA-MaP array
Method in brief: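 The designed RNAs, transcribed from sequenced DNA templates on an Illumina sequencing chip, were incubated with fluorescently labeled MS2 coat protein at room temperature. Protein ranged from 1.5 nM to 3 μM, with 0.8–1.5 h incubation at the lowest and 10–20 min at the highest concentrations, in Tris-HCl pH 7.5 buffer with KCl, MgCl2, BSA, DTT, tRNA and Tween20, with or without input ligand. The median of per-cluster binding-curve fits gives the apparent Kd, and designs measured on fewer than 10 clusters were excluded.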

[3] = designed as: OFF switch for theophylline, no ligand
[4] = ligand present: theophylline, designed as: OFF switch for theophylline
[5] = designed as: ON switch for theophylline, no ligand
[6] = ligand present: theophylline, designed as: ON switch for theophylline
[7] = designed as: OFF switch for tryptophan, no ligand
[8] = ligand present: tryptophan, designed as: OFF switch for tryptophan
[9] = designed as: OFF switch for flavin mononucleotide, no ligand
[10] = ligand present: flavin mononucleotide, designed as: OFF switch for flavin mononucleotide
[11] = designed as: ON switch for flavin mononucleotide, no ligand
[12] = ligand present: flavin mononucleotide, designed as: ON switch for flavin mononucleotide

AAACAUUGCUCAGAUACCAGACAUGAGGAUCACCCAUGUACCAAGGUAAAGAAAUAACGUGUCCCUUGGCAGCUGAGCAAUGAAA
apparent Kd [1, 3]: 10.2 nM | apparent Kd [1, 4]: 109 nM

AAACAUUGCUGCGAUACCAGACAUGAGGAUCACCCAUGUACCAAGGUAAGAAAAUAACAUGUCCCUUGGCAGCGCAGCAAUGAAA
apparent Kd [1, 3]: 16.4 nM | apparent Kd [1, 4]: 418 nM

AAACGUUGCUCAGAUACCAGACAUGAGGAUCACCCAUGUACCAAGGUAACCGAAAGGCAUGUCCCUUGGCAGCUGAGCAACGAAA
apparent Kd [1, 3]: 12.8 nM | apparent Kd [1, 4]: 262 nM

AAACGUUGCUGCGAUACCAGACAUGAGGAUCACCCAUGUACCAAGAAAACGUACAUAAAUGUCCCUUGGCAGCGCAGCAACGAAA
apparent Kd [1, 3]: 582 nM | apparent Kd [1, 4]: 1110 nM

AAAGGCGGGCAGGAUACCAGCGCUAACAUGAGGAUCACCCAUGUACAAAUAAUAACAUGGUGCCCUUGGCAGCCUGGGCGUCUGC
apparent Kd [1, 5]: 56 nM | apparent Kd [1, 6]: 285 nM

AACUGGGUUCGUGAUACCAGCUCACACAUGAGGAUCACCCAUGUAGUGGGUAAAAUGUGGAGCCCUUGGCAGCACUGUGACCACG
apparent Kd [1, 3]: 13.2 nM | apparent Kd [1, 4]: 60.7 nM

AAGCUGCCAAGAAGGUGAUCCAAAUGUGAUACCAGCUAGGAAACUAGCCCUUGGCAGCACAUGAGGAUCACCCAUGUAAUAAUAA
apparent Kd [1, 3]: 60.8 nM | apparent Kd [1, 4]: 182 nM

AAGGUGAUCCCAGAUACCAGCCUAACAUGAGGAUCACCCAUGUUUGGGACGAAAGUCCCAGGCCCUUGGCAGCUGGGUUGCCAAG
apparent Kd [1, 5]: 225 nM | apparent Kd [1, 6]: 30.3 nM

AAGGUGAUCCUCGAUACCAGCUCAACAUGAGGAUCACCCAUGUAAGCCUGGAAACAGGCGAGCCCUUGGCAGCGAGUUACAUCAA
apparent Kd [1, 5]: 62.1 nM | apparent Kd [1, 6]: 17.8 nM

ACACAUGAGGAUCACCCAUGUCCAAUAGAUACCAGUGAUACAGUGCACCCUUGGCAGCUGUUACUGAGUAAUGGUUCCCUCGGAA
apparent Kd [1, 5]: 36.6 nM | apparent Kd [1, 6]: 46 nM

ACACAUGAGGAUCACCCAUGUUGCAUAGAUACCAGAUAACGUGAGAUCCCUUGGCAGCUAACUGCAUGAACUUGACAUGCAUCAU
apparent Kd [1, 5]: 42.4 nM | apparent Kd [1, 6]: 136 nM

ACAUGAAGAACAGCGGUGGGCGCGCUCGAUACCAGUAUUUUAAACUACCCUUGGCAGCGACAUGAGGAUCACCCAUGUGAGAUGA
apparent Kd [1, 3]: 18.2 nM | apparent Kd [1, 4]: 35.7 nM

UAAUCGUAGGCGGCCGCCACUUUUUGGUAGUGUCCAUUGUACACUCACAUGAGGAUCACCCAUGUAAGGACCGGGCCCGCAUCAG
apparent Kd [2, 7]: 17 nM | apparent Kd [2, 8]: 16.7 nM

UACCGAGGGACAGGAUAUUGAGCAUGCCUCGCCCAAGAAGGGUCUUCUGGAGUGACUUAUAACAUGAGGAUCACCCAUGUGAUC
apparent Kd [2, 9]: 410 nM | apparent Kd [2, 10]: 262 nM

UACCUUAUUGUUAGGAUAUGCAGAUACAAAGGUGAGCAGAAGGAACAUGAGGAUCACCCAUGUAAAAUAAUAAA
apparent Kd [2, 9]: 16.6 nM | apparent Kd [2, 10]: 48 nM

UACUGUCUAACGGCCGCCACUCAGUCUCGGUUGAUUAUCUUAAGUGACAUGAGGAUCACCCAUGUGAGGACCGGGUUGUGCAUAA
apparent Kd [2, 7]: 76 nM | apparent Kd [2, 8]: 136 nM

UAGAUAAGAAUCAAGGAUAUGAAAAGGCACACAUGAGGAUCACCCAUGUCAAGCACAAAAUGACGUCAGAAGGUGAUAAGCAGCAA
apparent Kd [2, 11]: 57.6 nM | apparent Kd [2, 12]: 35 nM

UAGGAUCAAGUAGGAUAUGUAGAACGGCUUUGUACAGAAGGACUAGUACAUGAGGAUCACCCAUGUUAGGGUACCUCUAAGGCA
apparent Kd [2, 10]: 198 nM

UAGUACCAAGUGAGGAUAUCUAAAGUCUAUGAAAGAGAGAAGGCACAUGAGGAUCACCCAUGUAACUAGGUGGG
apparent Kd [2, 9]: 152 nM | apparent Kd [2, 10]: 162 nM

UAUAUGAAGGGAGGAUAUGACCGAGAGUAAAUGUCAGAAGGCCCGUUUCUUCACCAACGUCCGGUACAUGAGGAUCACCCAUGU
apparent Kd [2, 11]: 11.3 nM | apparent Kd [2, 12]: 8.86 nM

UAUUAACAAGGAUAUACAUGAGGAUCACCCAUGUGAAACUAUUUUAUAAUAACAACAAGUAGAAGGAGUUAAAA
apparent Kd [2, 9]: 13.2 nM | apparent Kd [2, 10]: 10.8 nM

UAUUCUGACACAGAUACCAGUCAAUUCCGUGGCAAGUGCUACAUGAGGAUCACCCAUGUCGACCCUUGGCAGCUGAAGAGAUACA
apparent Kd [2, 3]: 12.1 nM | apparent Kd [2, 4]: 14.1 nM

UCACAGUCCCAGAAGGCCUUGUCAGAUUCAUAAGGAGGAUAUGGAUUACAUGAGGAUCACCCAUGUGAAUACUUACAGAGCAAC
apparent Kd [2, 11]: 79.3 nM | apparent Kd [2, 12]: 15.4 nM

UCACUCCUGAUGGAUACCAGUUACUAACGCAACAUGAGGAUCACCCAUGUGAACACUCAGAACCCUUGGCAGCCAGGAGAACGAA
apparent Kd [2, 5]: 48.2 nM | apparent Kd [2, 6]: 25.5 nM

UCAGAAAGAUAGGACCUACAUGAGGAUCACCCAUGUUGCUGUAGAAGGUGCCGUGCCAUCGUGAGCAAGGAUAUACCGAUAUGG
apparent Kd [2, 9]: 22.6 nM | apparent Kd [2, 10]: 15.8 nM

UCCACACAUGAGGAUCACCCAUGUUGACAUUAUUGAGGAUAUCGGAGUGAAGGUUCGGUUCGAGAAGGCAACCAGA
apparent Kd [2, 11]: 19.8 nM | apparent Kd [2, 12]: 14.8 nM

UCCACACGUCAGAAGGAUGUAUCUACAAUUUUCAUAGGAUAUGACCAUGGAGAUGAUUCCACAUGAGGAUCACCCAUGUCUGCU
apparent Kd [2, 9]: 288 nM | apparent Kd [2, 10]: 239 nM

UCGGACCGAGGAUAUACAGUUCGUGAAGGUAAGAUACACAGACAUGAGGAUCACCCAUGUAGAAGGCGGAGUCC
apparent Kd [2, 9]: 12.1 nM | apparent Kd [2, 10]: 15.6 nM

UCGUAGAUAGUAGGAUAUAAGGCCCUAGAGCAUUUAGAAGGACUUUUGAGACUAACAUGAGGAUCACCCAUGUUUCGCACAUGG
apparent Kd [2, 11]: 297 nM | apparent Kd [2, 12]: 171 nM

UGACCAUGCGAGAAGGCGUACAUGAGGAUCACCCAUGUUCGUAGAACAAUCGGGUAAGCAUGGCACGAGGAUAUCGCCAAUGCC
apparent Kd [2, 9]: 23.1 nM | apparent Kd [2, 10]: 93.6 nM

UGACCGUUAAUAGGAUAUGUUCUCUUCCACAUGAGGAUCACCCAUGUAAACUAUUGUGAAACUGGACAGAAGGAUUAAACAUUG
apparent Kd [2, 9]: 17.1 nM | apparent Kd [2, 10]: 14.1 nM

UGCAAAUGAUGAGAUACCAGUUCAGUUAAAUACAUGAGGAUCACCCAUGUCAGGGAACUCAACCCUUGGCAGCUCGAUGCACUCA
apparent Kd [2, 5]: 56.2 nM | apparent Kd [2, 6]: 14.9 nM

UGCGUGGGAAAGAAGGCGUCCGAAUUGUGGCCACGAGGAUAUUUCCGGCGCACAUGAGGAUCACCCAUGUUCAGCUGGUAGCGU
apparent Kd [2, 11]: 32.5 nM | apparent Kd [2, 12]: 22.1 nM

UUAACAUGAGGAUCACCCAUGUGAAGCCGGCGAUGAAUAGUACAGGAUAUCGAAUACCGCCUAGACGAGAAGGGUAUCAAUCGG
apparent Kd [2, 11]: 14.2 nM | apparent Kd [2, 12]: 12.7 nM

UUAGUACUAGGAUAUACGAUGGAAAGGAGAGCCUUACAAAUACAUGAGGAUCACCCAUGUAGAAGGAGUUGCCA
apparent Kd [2, 9]: 6.27 nM | apparent Kd [2, 10]: 5.93 nM

UUAUAAGCACCUGAUACCAGUAUGAACCCGUACAUGAGGAUCACCCAUGUUAAUUUCUAUUACCCUUGGCAGCAGCCUUUUUCCU
apparent Kd [2, 5]: 19.4 nM | apparent Kd [2, 6]: 17.6 nM

UUCUACAUGAGGAUCACCCAUGUCCCUGGGACCCUUGCAUCCAGAAGGCACGACUAGAUGGUGUGUGAGGAUAUGGAGGCGCUU
apparent Kd [2, 9]: 162 nM | apparent Kd [2, 10]: 144 nM

UUCUUACAUGAGGAUCACCCAUGUUCUGAUAGAGCAGGAUAUGAUGGUUAGAAGUAGAAAUCAGAAGGGCUCCAUG
apparent Kd [2, 11]: 100 nM | apparent Kd [2, 12]: 19.8 nM

UUGUGGGCGCUUCAGGAUAUCGCAAAAGAAACAUGAGGAUCACCCAUGUGGCCGAAGCAACUGGGCGAGAAGGGAAAGGCCCGAAG
apparent Kd [2, 11]: 17.3 nM | apparent Kd [2, 12]: 14.1 nM

UUUAACACCGGCAAGGAUAUUCUACAAAGAACAUGAGGAUCACCCAUGUCAACAAUCUACAUCACGAAGAAGGUGCAUCGGAUUAA
apparent Kd [2, 11]: 17.4 nM | apparent Kd [2, 12]: 9.95 nM

UUUCUGUUACAGAAGGGAAGGAAACAUGAGGAUCACCCAUGUCCACGCCGUUUACAUUCGGCCGUUCAGGAUAUGUCAUAUUGA
apparent Kd [2, 11]: 23.1 nM | apparent Kd [2, 12]: 17 nM
